ChEMBL document CHEMBL4715736, “Identification of anticancer agents based on the thieno[2,3-b]pyridine and 1H-pyrazole molecular scaffolds” (2016)

What was measured:
Type in all cases: functional
Conditions in all cases: read-out: Activity
MCF7 = experiment: Growth inhibition of human MCF7 cells assessed as cell growth at 10 uM incubated for 48 hrs by sulforhodamine B assay relative to control
In short: (§1)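 Submitted to the NCI Developmental Therapeutics Program for the NCI60 human tumour cell line panel. First screen at a single 10 µM concentration. Read-out is growth relative to untreated control cells set at 100%.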

Hs-578T = experiment: Growth inhibition of human Hs-578T cells assessed as cell growth at 10 uM incubated for 48 hrs by sulforhodamine B assay relative to control; in short: as §1
OVCAR-5 = experiment: Growth inhibition of human OVCAR-5 cells assessed as cell growth at 10 uM incubated for 48 hrs by sulforhodamine B assay relative to control
In short: (§2)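 Run by the NCI Developmental Therapeutics Program as part of its 60-line human tumour panel. Each compound tested at a single 10 µM dose. Growth expressed as % relative to untreated control cells (100%).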

ACHN = experiment: Growth inhibition of human ACHN cells assessed as cell growth at 10 uM incubated for 48 hrs by sulforhodamine B assay relative to control
In short: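 NCI Developmental Therapeutics Program NCI60 human tumour cell line panel, one-dose primary screen with every compound at 10 µM. Growth is expressed as % of untreated control cells (100%).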

A549 = experiment: Growth inhibition of human A549/ATCC cells assessed as cell growth at 10 uM incubated for 48 hrs by sulforhodamine B assay relative to control
In short: (§3)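 NCI Developmental Therapeutics Program NCI60 panel. Compounds that were active in the 10 µM one-dose screen went on to dose–response testing. Growth at each concentration is expressed relative to untreated control (100%). GI50 (concentration giving 50% of maximal inhibition of proliferation) and TGI (concentration giving total growth inhibition) were derived from the curves.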

NCI/ADR-RES = experiment: Growth inhibition of human NCI/ADR-RES cells assessed as cell growth at 10 uM incubated for 48 hrs by sulforhodamine B assay relative to control; in short: as §1
LOX IMVI = experiment: Growth inhibition of human LOX IMVI cells assessed as cell growth at 10 uM incubated for 48 hrs by sulforhodamine B assay relative to control; in short: as §1
T47D = experiment: Growth inhibition of human T47D cells assessed as cell growth at 10 uM incubated for 48 hrs by sulforhodamine B assay relative to control; in short: as §2
SW-620 = experiment: Growth inhibition of human SW-620 cells assessed as cell growth at 10 uM incubated for 48 hrs by sulforhodamine B assay relative to control; in short: as §2
NCI-H322M = experiment: Growth inhibition of human NCI-H322M cells assessed as cell growth at 10 uM incubated for 48 hrs by sulforhodamine B assay relative to control; in short: as §1
SK-MEL-28 = experiment: Growth inhibition of human SK-MEL-28 cells assessed as cell growth at 10 uM incubated for 48 hrs by sulforhodamine B assay relative to control; in short: as §2
HOP-92 = experiment: Growth inhibition of human HOP-92 cells assessed as cell growth at 10 uM incubated for 48 hrs by sulforhodamine B assay relative to control; in short: as §1
PC-3 = experiment: Growth inhibition of human PC-3 cells assessed as cell growth at 10 uM incubated for 48 hrs by sulforhodamine B assay relative to control; in short: as §2
OVCAR-8 = experiment: Growth inhibition of human OVCAR-8 cells assessed as cell growth at 10 uM incubated for 48 hrs by sulforhodamine B assay relative to control; in short: as §2
COLO 205 = experiment: Growth inhibition of human COLO 205 cells assessed as cell growth at 10 uM incubated for 48 hrs by sulforhodamine B assay relative to control; in short: as §3
SF-268 = experiment: Growth inhibition of human SF-268 cells assessed as cell growth at 10 uM incubated for 48 hrs by sulforhodamine B assay relative to control; in short: as §2
HCC 2998 = experiment: Growth inhibition of human HCC 2998 cells assessed as cell growth at 10 uM incubated for 48 hrs by sulforhodamine B assay relative to control; in short: as §3
SF-539 = experiment: Growth inhibition of human SF-539 cells assessed as cell growth at 10 uM incubated for 48 hrs by sulforhodamine B assay relative to control; in short: as §2
K562 = experiment: Growth inhibition of human K562 cells assessed as cell growth at 10 uM incubated for 48 hrs by sulforhodamine B assay relative to control; in short: as §1
U-251 = experiment: Growth inhibition of human U-251 cells assessed as cell growth at 10 uM incubated for 48 hrs by sulforhodamine B assay relative to control; in short: as §2
OVCAR-4 = experiment: Growth inhibition of human OVCAR-4 cells assessed as cell growth at 10 uM incubated for 48 hrs by sulforhodamine B assay relative to control; in short: as §2
UACC-62 = experiment: Growth inhibition of human UACC-62 cells assessed as cell growth at 10 uM incubated for 48 hrs by sulforhodamine B assay relative to control; in short: as §2
MDA-MB-435 = experiment: Growth inhibition of human MDA-MB-435 cells assessed as cell growth at 10 uM incubated for 48 hrs by sulforhodamine B assay relative to control; in short: as §1
CCRF-CEM = experiment: Growth inhibition of human CCRF-CEM cells assessed as cell growth at 10 uM incubated for 48 hrs by sulforhodamine B assay relative to control; in short: as §3
OVCAR-3 = experiment: Growth inhibition of human OVCAR-3 cells assessed as cell growth at 10 uM incubated for 48 hrs by sulforhodamine B assay relative to control; in short: as §2
NCI-H23 = experiment: Growth inhibition of human NCI-H23 cells assessed as cell growth at 10 uM incubated for 48 hrs by sulforhodamine B assay relative to control; in short: as §1
RPMI-8226 = experiment: Growth inhibition of human RPMI-8226 cells assessed as cell growth at 10 uM incubated for 48 hrs by sulforhodamine B assay relative to control; in short: as §2
SF-295 = experiment: Growth inhibition of human SF-295 cells assessed as cell growth at 10 uM incubated for 48 hrs by sulforhodamine B assay relative to control; in short: as §2
DU-145 = experiment: Growth inhibition of human DU-145 cells assessed as cell growth at 10 uM incubated for 48 hrs by sulforhodamine B assay relative to control; in short: as §3
IGROV-1 = experiment: Growth inhibition of human IGROV-1 cells assessed as cell growth at 10 uM incubated for 48 hrs by sulforhodamine B assay relative to control; in short: as §1
MDA-MB-468 = experiment: Growth inhibition of human MDA-MB-468 cells assessed as cell growth at 10 uM incubated for 48 hrs by sulforhodamine B assay relative to control; in short: as §1
MDA-MB-231 = experiment: Growth inhibition of human MDA-MB-231 cells assessed as cell growth at 10 uM incubated for 48 hrs by sulforhodamine B assay relative to control; in short: as §1
HL-60(TB) = experiment: Growth inhibition of human HL-60(TB) cells assessed as cell growth at 10 uM incubated for 48 hrs by sulforhodamine B assay relative to control
In short: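 Screened by the NCI Developmental Therapeutics Program on its panel of 60 human tumour cell lines. Compounds were first tested at a single 10 µM dose, and compounds active there went to dose-response curves. Growth is expressed relative to untreated control (100%). GI50 (50% of maximal proliferation inhibition) and TGI (total growth inhibition) were derived from the dose-response data.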

| Structure (SMILES) | growth at 10 µM (MCF7) | growth at 10 µM (Hs-578T) | growth at 10 µM (OVCAR-5) | growth at 10 µM (ACHN) | growth at 10 µM (A549) | growth at 10 µM (NCI/ADR-RES) | growth at 10 µM (LOX IMVI) | growth at 10 µM (T47D) | growth at 10 µM (SW-620) | growth at 10 µM (NCI-H322M) | growth at 10 µM (SK-MEL-28) | growth at 10 µM (HOP-92) | growth at 10 µM (PC-3) | growth at 10 µM (OVCAR-8) | growth at 10 µM (COLO 205) | growth at 10 µM (SF-268) | growth at 10 µM (HCC 2998) | growth at 10 µM (SF-539) | growth at 10 µM (K562) | growth at 10 µM (U-251) | further results |
| --- | --- | --- | --- | --- | --- | --- | --- | --- | --- | --- | --- | --- | --- | --- | --- | --- | --- | --- | --- | --- | --- |
| CC1(C)CCc2cc(-c3ccn(S(=O)(=O)c4ccc(C(C)(C)C)cc4)n3)ccc2O1 | 95.7% | 97.8% | 99.6% | 87.8% | 74.6% | 82.5% | 96.5% | 84.9% | 89.7% | 95.6% | 92.8% | 73.2% | 72.9% | 84.5% | 118% | 92.1% | 98% | 91.2% | 72.2% | 80.8% | growth at 10 µM (OVCAR-4): 63.2%; growth at 10 µM (UACC-62): 70.4%; growth at 10 µM (MDA-MB-435): 93%; growth at 10 µM (CCRF-CEM): 74.4%; growth at 10 µM (OVCAR-3): 91.8%; growth at 10 µM (NCI-H23): 83.8%; growth at 10 µM (RPMI-8226): 65.1%; growth at 10 µM (SF-295): 82.6%; growth at 10 µM (DU-145): 70%; growth at 10 µM (IGROV-1): 93.3%; growth at 10 µM (MDA-MB-468): 52.5%; growth at 10 µM (MDA-MB-231): 78.4%; growth at 10 µM (HL-60(TB)): 111% |
| CC(=O)Nc1ccc(S(=O)(=O)n2ccc(-c3ccc4c(c3)CCC(C)(C)O4)n2)cc1 | 66.2% | 102% | 96.3% | 79.3% | 57.8% | 56.9% | 64.1% | 31.1% | 82.5% | 89% | 93.1% | 69.8% | 44.4% | 69.4% | 88.8% | 77.2% | 83.3% | 73.8% | 36.7% | 66% | growth at 10 µM (OVCAR-4): 46.2%; growth at 10 µM (UACC-62): 62.4%; growth at 10 µM (MDA-MB-435): 67.3%; growth at 10 µM (CCRF-CEM): 55.4%; growth at 10 µM (OVCAR-3): 74.4%; growth at 10 µM (NCI-H23): 56.6%; growth at 10 µM (RPMI-8226): 43.7%; growth at 10 µM (SF-295): 60.2%; growth at 10 µM (DU-145): 83.5%; growth at 10 µM (IGROV-1): 68%; growth at 10 µM (MDA-MB-468): 24.9%; growth at 10 µM (MDA-MB-231): 88.6%; growth at 10 µM (HL-60(TB)): 91.9% |
